Columns and labels:
Type in all cases: functional, cell-based
MCF7 = assay: Cytotoxicity against human MCF7 cells after 24 to 48 hrs by MTT assay
SH-SY5Y = assay: Cytotoxicity against human SH-SY5Y cells after 24 to 48 hrs by MTT assay
How it was run: (§1)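 Treatment began 24 h after seeding. Compounds were dissolved in DMSO and diluted in DMEM to final 1, 5, 10, 20 and 40 μM, then incubated 24 or 48 h. MTT (0.5 mg/ml) was added for 3 h at 37 °C, formazan dissolved in DMSO, and absorbance read at 595 nm. Each assay was run in triplicate. IC50 came from nonlinear regression of a sigmoid dose-response curve, accepted when R^2 >0.95.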

HepG2 = assay: Cytotoxicity against human HepG2 cells after 24 to 48 hrs by MTT assay; how it was run: as §1
NCI-H460 = assay: Cytotoxicity against human H460 cells after 24 to 48 hrs by MTT assay; how it was run: as §1

| SMILES | IC50 (MCF7) [µM] | IC50 (SH-SY5Y) [µM] | IC50 (HepG2) [µM] | IC50 (NCI-H460) [µM] |
| --- | --- | --- | --- | --- |
| COc1ccc(/C=C/C(=O)/C=C/c2nc3cc([N+](=O)[O-])ccc3n2C)cc1O | 4.8 | 8.1 | 4.6 | 10.5 |
| COc1cc(/C=C/C(=O)/C=C/c2nc3ccccc3n2C)ccc1O | 3.7 | 4.7 | 2.9 | 7 |
| COc1cc(/C=C/C(=O)/C=C/c2nc3cc(O)ccc3n2C)ccc1O | 2.9 | 4.8 | 3.6 | 7.6 |
| COc1ccc(/C=C/C(=O)/C=C/c2nc3c(C)c(C)ccc3n2C)cc1O | 3.5 | 4.8 | 3.9 | 7.3 |
| COc1ccc(/C=C/C(=O)/C=C/c2nc3c(C)cccc3n2C)cc1O | 7.4 | 19.1 | 14.7 | 25.4 |
| COc1cc(/C=C/C(=O)/C=C/c2nc3cc(C)ccc3n2C)ccc1O | 4.5 | 4.7 | 4.2 | 7.7 |
| COc1cc(/C=C/C(=O)/C=C/c2nc3cc(Cl)ccc3n2C)ccc1O | 4.4 | 4.7 | 4 | 8.9 |
| CC(=O)O[C@H]1C(=O)[C@@]2(C)[C@H]([C@H](OC(=O)c3ccccc3)[C@]3(O)C[C@H](OC(=O)[C@H](O)[C@@H](NC(=O)c4ccccc4)c4ccccc4)C(C)=C1C3(C)C)[C@]1(OC(C)=O)CO[C@@H]1C[C@@H]2O [PACLITAXEL] |  | 0.004 | 0.007 | 0.008 |
| COc1ccc(/C=C/C(=O)/C=C/c2nc3ccccc3n2C)cc1O | 3.6 | 4.8 | 2.9 | 6.9 |
| COc1cc(/C=C/C(=O)CC(=O)/C=C/c2ccc(O)c(OC)c2)ccc1O [CURCUMIN] | 49.8 | 105 | 87.5 | 51.3 |
| COc1ccc(/C=C/C(=O)/C=C/c2nc3cc(O)ccc3n2C)cc1O | 1.9 | 4.6 | 3.7 | 7.2 |
| COc1cc(/C=C/C(=O)/C=C/c2nc3c(C)c(C)ccc3n2C)ccc1O | 14.1 | 19 | 8.5 | 31.9 |
| COc1ccc2c(c1)nc(/C=C/C(=O)/C=C/c1ccc(OC)c(O)c1)n2C | 3.7 | 4.8 | 4.2 | 11.7 |
| COc1ccc(/C=C/C(=O)/C=C/c2nc3cc(Cl)ccc3n2C)cc1O | 3.5 | 4.8 | 4.1 | 7.3 |
| COc1cc(/C=C/C(=O)/C=C/c2nc3c(C)cccc3n2C)ccc1O | 3.5 | 1 | 1.9 | 3 |
| COc1ccc(/C=C/C(=O)/C=C/c2nc3cc(C)ccc3n2C)cc1O | 3.6 | 4.8 | 3.3 | 7.7 |
| COc1cc(/C=C/C(=O)/C=C/c2nc3cc([N+](=O)[O-])ccc3n2C)ccc1O | 3.7 | 4.6 | 3.7 | 6.7 |
| COc1ccc2c(c1)nc(/C=C/C(=O)/C=C/c1ccc(O)c(OC)c1)n2C | 3.9 | 4.8 | 3.8 | 12.7 |
